Assay results published in ChEMBL document CHEMBL4270616, “Asymmetrical meta-methoxylated diarylpentanoids: Rational design, synthesis and anti-cancer evaluation in-vitro” (Eur J Med Chem, 2018).

Legend:
SW-620 [1] = assay: Cytotoxicity against human SW620 cells after 72 hrs by MTT assay; type: functional, cell-based; details: SW-620, 72 h
In short: (§1)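 Tumour lines kept in DMEM with 10% FBS and 1% penicillin/streptomycin at 37°C, 5% CO2. Seeded at 1500-5000 cells/well by doubling time and size, 24 h, then compound in DMSO-containing medium (final DMSO 0.1%) for 72 h. MTT (5 mg/mL) 4 h at 37°C, DMSO solubilisation, absorbance at 570 nm.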

A549 [2] = assay: Cytotoxicity against human A549 cells after 72 hrs by MTT assay; type: functional, cell-based; details: A549, 72 h; in short: as §1
[3] = Cytotoxicity against human EJ28 cells after 72 hrs by MTT assay; type: functional, cell-based; details: EJ-28, 72 h; in short: as §1
HT-1080 [4] = assay: Cytotoxicity against human HT1080 cells after 72 hrs by MTT assay; type: functional, cell-based; details: HT-1080, 72 h; in short: as §1
MCF7 [5] = assay: Cytotoxicity against human MCF7 cells after 72 hrs by MTT assay; type: functional, cell-based; details: MCF7, 72 h; in short: as §1
NHDF = assay: Cytotoxicity against NHDF after 72 hrs by MTT assay; type: cell-based; details: Homo sapiens
In short: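 NHDF grown in DMEM with 5% FBS at 37°C, 5% CO2. Seeded at 1500-5000 cells/well, 24 h, then compound added in DMSO-containing medium (final DMSO 0.1%) for 72 h. MTT (5 mg/mL in medium) added for 4 h at 37°C, formazan dissolved in DMSO, absorbance read at 570 nm.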

SW-620 [6] = assay: Cytotoxicity against human SW620 cells assessed as inhibition of cell proliferation at 20 uM after 72 hrs by MTT assay relative to control; type: functional; details: SW-620, 72 h
In short: (§2)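 Single-concentration screen at 20 μM with 72 h exposure in DMEM with 10% FBS, final DMSO 0.1%. Read-out was MTT (5 mg/mL, 4 h, 37°C), DMSO solubilisation and absorbance at 570 nm, expressed as percent inhibition. Lines reaching a threshold percentage went on to IC50 determination.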

A549 [7] = assay: Cytotoxicity against human A549 cells assessed as inhibition of cell proliferation at 20 uM after 72 hrs by MTT assay relative to control; type: functional; details: A549, 72 h; in short: as §2
[8] = Cytotoxicity against human EJ28 cells assessed as inhibition of cell proliferation at 20 uM after 72 hrs by MTT assay relative to control; type: functional; details: EJ-28, 72 h; in short: as §2
HT-1080 [9] = assay: Cytotoxicity against human HT1080 cells assessed as inhibition of cell proliferation at 20 uM after 72 hrs by MTT assay relative to control; type: functional; details: HT-1080, 72 h; in short: as §2
MCF7 [10] = assay: Cytotoxicity against human MCF7 cells assessed as inhibition of cell proliferation at 20 uM after 72 hrs by MTT assay relative to control; type: functional; details: MCF7, 72 h; in short: as §2

Structure (SMILES)	IC50 (SW-620 [1])	IC50 (A549 [2])	IC50 [3]	IC50 (HT-1080 [4])	IC50 (MCF7 [5])	IC50 (NHDF)	inhibition at 20 µM (SW-620 [6])	inhibition at 20 µM (A549 [7])	inhibition at 20 µM [8]	inhibition at 20 µM (HT-1080 [9])	inhibition at 20 µM (MCF7 [10])
COc1ccc(/C=C2\CCC/C(=C\c3ccc(Cl)cc3Cl)C2=O)cc1OC	10.3 µM	> 20 µM	12.4 µM	10.5 µM	16.2 µM	> 50 µM	> 50%	> 50%	> 50%	> 50%	> 50%
COc1ccc(/C=C2\CCC/C(=C\c3ccc(OC)c(OC)c3)C2=O)cc1OC	4.5 µM	8.5 µM	3.5 µM	3 µM	13.5 µM	9.7 µM	> 50%	> 50%	> 50%	> 50%	> 50%
COc1cccc(/C=C2\CCC/C(=C\c3ccc(Cl)c(Cl)c3)C2=O)c1OC	10 µM	> 20 µM	12.1 µM	10.8 µM	9 µM	25.5 µM	> 50%	> 50%	> 50%	> 50%	> 50%
COc1cccc(/C=C2\CCC/C(=C\c3cccc(Cl)c3Cl)C2=O)c1OC	16.3 µM	> 20 µM	18.1 µM	19.3 µM	> 20 µM	> 50 µM	> 50%	> 50%	> 50%	> 50%	> 50%
COc1cccc(/C=C2\CCC/C(=C\c3cccc(O)c3)C2=O)c1OC	6.4 µM	> 20 µM	8.5 µM	8.5 µM	8.8 µM	19.3 µM	> 50%	> 50%	> 50%	> 50%	> 50%
COc1cccc(/C=C2\CCC/C(=C\c3ccc(Br)cc3)C2=O)c1OC	11.1 µM	> 20 µM	15.2 µM	13.7 µM	13.8 µM	21.4 µM	> 50%	> 50%	> 50%	> 50%	> 50%
COc1ccc(/C=C2\CCC/C(=C\c3ccc(O)c(Cl)c3)C2=O)cc1OC	7.1 µM	> 20 µM	8 µM	7.6 µM	12.3 µM	21.9 µM	> 50%	> 50%	> 50%	> 50%	> 50%
COc1ccc(/C=C2\CCC/C(=C\c3ccccc3Cl)C2=O)cc1OC	7.1 µM	> 20 µM	6.9 µM	6.8 µM	10.4 µM	21.6 µM	> 50%	> 50%	> 50%	> 50%	> 50%
COc1cccc(/C=C2\CCC/C(=C\c3cccc(Br)c3)C2=O)c1OC	8.8 µM	> 20 µM	12.1 µM	12.2 µM	11.7 µM	23.9 µM	> 50%	> 50%	> 50%	> 50%	> 50%
COc1cccc(/C=C2\CCC/C(=C\c3ccc(O)cc3)C2=O)c1OC	> 20 µM	> 20 µM	> 20 µM	> 20 µM	> 20 µM	> 50 µM	> 50%	> 50%	> 50%	> 50%	> 50%
COc1cccc(/C=C2\CCC/C(=C\c3ccc(Cl)cc3)C2=O)c1OC	11.1 µM	> 20 µM	11 µM	11.1 µM	10.3 µM	18.6 µM	> 50%	> 50%	> 50%	> 50%	> 50%
COc1ccccc1/C=C1\CCC/C(=C\c2cccc(OC)c2OC)C1=O	> 20 µM	> 20 µM	16.6 µM	14.1 µM	12 µM	31.3 µM	> 50%	> 50%	> 50%	> 50%	> 50%
COc1cc(/C=C2\CCC/C(=C\c3ccc(OC)c(OC)c3)C2=O)cc(OC)c1	2.5 µM	5.1 µM	3 µM	2.6 µM	3.9 µM	6.5 µM	> 50%	> 50%	> 50%	> 50%	> 50%
COc1cccc(/C=C2\CCC/C(=C\c3cccc(Cl)c3)C2=O)c1OC	9.1 µM	> 20 µM	11.3 µM	10.3 µM	12 µM	21.4 µM	> 50%	> 50%	> 50%	> 50%	> 50%
COc1ccc(/C=C2\CCC/C(=C\c3cccc(Cl)c3)C2=O)cc1OC	5.1 µM	11 µM	5.4 µM	4.9 µM	6 µM	11.9 µM	> 50%	> 50%	> 50%	> 50%	> 50%
COc1cc(/C=C2\CCC/C(=C\c3cccc(OC)c3OC)C2=O)cc(OC)c1	3.8 µM	10.2 µM	3.6 µM	4.5 µM	1.7 µM	13.1 µM	> 50%	> 50%	> 50%	> 50%	> 50%
COc1ccc(/C=C2\CCC/C(=C\c3ccc(Br)cc3)C2=O)cc1OC	5.2 µM	16 µM	7.1 µM	4.3 µM	6.9 µM	13.1 µM	> 50%	> 50%	> 50%	> 50%	> 50%
COc1cccc(/C=C2\CCC/C(=C\c3cc(Cl)cc(Cl)c3)C2=O)c1OC	5.5 µM	12.5 µM	7.5 µM	6.1 µM	4.3 µM	21.6 µM	> 50%	> 50%	> 50%	> 50%	> 50%
COc1ccc(/C=C2\CCC/C(=C\c3ccc(O)c(O)c3)C2=O)cc1OC	10.5 µM	> 20 µM	12.1 µM	4.2 µM	14.4 µM	25.2 µM	> 50%	> 50%	> 50%	> 50%	> 50%
COc1cccc(/C=C2\CCC/C(=C\c3ccc(O)c(Cl)c3)C2=O)c1OC	16.8 µM	> 20 µM	18.3 µM	14.3 µM	16.4 µM	39.5 µM	> 50%	> 50%	> 50%	> 50%	> 50%
COc1cccc(/C=C2\CCC/C(=C\c3ccc(O)c(O)c3)C2=O)c1OC	6.3 µM	> 20 µM	6.4 µM	4.7 µM	4.7 µM	17.9 µM	> 50%	> 50%	> 50%	> 50%	> 50%
